Results as given in ChEMBL document CHEMBL1126550, “Nanomolar-affinity, non-peptide oxytocin receptor antagonists” (J Med Chem, 1993).

Tests used:
Oxytocin receptor = target: T1, Oxytocin receptor (Rattus norvegicus, UniProt P70536); assay: Inhibition of radioligand [3H]oxytocin binding at the oxytocin (OT) receptor in rat uterine tissue
T1 sequence (P70536 whole entry): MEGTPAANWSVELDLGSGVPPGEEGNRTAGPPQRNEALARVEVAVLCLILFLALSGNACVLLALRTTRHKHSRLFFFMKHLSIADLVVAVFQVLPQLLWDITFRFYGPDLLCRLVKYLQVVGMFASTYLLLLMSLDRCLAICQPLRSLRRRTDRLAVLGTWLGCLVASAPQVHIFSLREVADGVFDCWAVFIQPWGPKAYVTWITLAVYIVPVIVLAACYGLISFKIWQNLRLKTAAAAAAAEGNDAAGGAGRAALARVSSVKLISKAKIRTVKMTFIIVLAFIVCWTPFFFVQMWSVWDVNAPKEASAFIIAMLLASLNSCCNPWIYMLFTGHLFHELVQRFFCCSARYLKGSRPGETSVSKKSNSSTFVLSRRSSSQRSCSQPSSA
Outline: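 Uteri taken from rats given diethylstilbestrol dipropionate (0.3 mg/kg ip, 18–24 h before), crude membranes. 1 nM [3H]OT (30–60 Ci/mmol), equilibrium 60 min at 22 °C in 50 mM Tris-HCl, 5 mM MgCl2, 0.1% BSA, pH 7.4. Nonspecific binding with 1 mM unlabeled OT. Filtered on glass fiber. Initial single-concentration screen, then IC50 from seven concentrations by linear regression.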

Vasopressin V1 receptor = Vasopressin V1 receptor (Rattus norvegicus, UniProt P48974+P30560); assay: Inhibition of radioligand [3H]AVP binding to the vasopressin V1 receptor in rat liver tissue
Outline: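 Crude membranes from male rat liver (V1 sites) competed with 1 nM [3H]AVP (80–90 Ci/mmol). Equilibrium 30 min, 30 °C, buffer 100 mM Tris-HCl, 5 mM MgCl2, 0.1% BSA, 50 μM PMSF, 50 μg/mL bacitracin, pH 8.0. 10 μM unlabeled AVP for nonspecific binding. Filtration through glass-fiber filters. IC50 from linear regression over seven concentrations.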

Vasopressin V2 receptor = Vasopressin V2 receptor (Rattus norvegicus, UniProt Q00788); assay: Inhibition of radioligand [3H]-AVP binding to the vasopressin V2 receptor in rat kidney tissue
Outline: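 [3H]AVP (80–90 Ci/mmol) at 2 nM competed on crude membranes from male rat kidney medulla (V2 sites). Equilibrium 30 min at 30 °C in 100 mM Tris-HCl, 5 mM MgCl2, 0.1% BSA, 50 μM PMSF, 50 μg/mL bacitracin, pH 8.0. Nonspecific binding with 10 μM unlabeled AVP. Glass-fiber filtration. IC50 by linear regression of % inhibition vs log concentration, seven concentrations.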

Vasopressin V2 receptor, sequence (Q00788 whole entry): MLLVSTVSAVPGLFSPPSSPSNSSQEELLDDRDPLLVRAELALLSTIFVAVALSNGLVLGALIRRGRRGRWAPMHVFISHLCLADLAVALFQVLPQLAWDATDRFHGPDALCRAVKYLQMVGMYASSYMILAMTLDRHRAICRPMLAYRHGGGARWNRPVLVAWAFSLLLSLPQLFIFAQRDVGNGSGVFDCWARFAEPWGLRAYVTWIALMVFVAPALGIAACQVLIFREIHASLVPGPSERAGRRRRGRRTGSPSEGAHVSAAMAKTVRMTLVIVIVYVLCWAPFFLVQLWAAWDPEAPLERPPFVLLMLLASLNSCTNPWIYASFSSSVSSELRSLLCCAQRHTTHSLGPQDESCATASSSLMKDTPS

SMILES	IC50 (Oxytocin receptor) [nM]	IC50 (Vasopressin V1 receptor) [nM]	IC50 (Vasopressin V2 receptor) [nM]
CN(C)[C@H](Cc1c[nH]cn1)C(=O)N[C@H]1C[C@H]2CC[C@]1(CS(=O)(=O)N1CCC3(CCc4ccccc43)CC1)C2(C)C	49	1700	3400
CC1(C)[C@@H]2CC[C@@]1(CS(=O)(=O)N1CCC3(CCc4ccccc43)CC1)[C@@H](NC(=O)[C@H](N)CCS(C)(=O)=O)C2	45	5200	12000
CC1(C)[C@@H]2CC[C@@]1(CS(=O)(=O)N1CCC3(CCc4ccccc43)CC1)[C@@H](N1C(=O)NC(CCS(N)(=O)=O)C1=O)C2 (stereo not given in full)	13	410	1100
CC1(C)[C@@H]2CC[C@@]1(CS(=O)(=O)N1CCC3(CCc4ccccc43)CC1)[C@H](N)C2	6500	> 10000	> 10000
CC(C)C[C@H](N)C(=O)NC[C@@]1(O)C[C@H]2CC[C@]1(CS(=O)(=O)N1CCC3(C=Cc4ccccc43)CC1)C2(C)C	42	430	2200
CC(C)[C@H](NC(=O)Cc1c[nH]cn1)C(=O)NC[C@@]1(O)C[C@H]2CC[C@]1(CS(=O)(=O)N1CCC3(C=Cc4ccccc43)CC1)C2(C)C	8.3	67	540
CC1(C)[C@@H]2CC[C@@]1(CS(=O)(=O)N1CCC3(C=Cc4ccccc43)CC1)[C@@](O)(CCNC(=O)c1cccnc1)C2	97	1900	6000
Cn1cncc1CC(=O)N[C@H]1C[C@H]2CC[C@]1(CS(=O)(=O)N1CCC3(CCc4ccccc43)CC1)C2(C)C	48	2900	7500
CC1(C)[C@@H]2CC[C@@]1(CS(=O)(=O)N1CCC3(C=Cc4ccccc43)CC1)[C@@](O)(CCNC(=O)c1ccccc1)C2	220	4600	23000
CC1(C)[C@@H]2CC[C@@]1(CS(=O)(=O)N1CCC3(C=Cc4ccccc43)CC1)[C@@](O)(CN1C(=O)CCC1=O)C2	110	3000	> 3000
CC1(C)[C@@H]2CC[C@@]1(CS(=O)(=O)N1CCC3(CCc4ccccc43)CC1)[C@@H](NC(=O)c1cccs1)C2	620	> 10000	> 10000
CC1(C)[C@@H]2CC[C@@]1(CS(=O)(=O)N1CCC3(CCc4ccccc43)CC1)[C@@H](NC(=O)CC1CCCNC1)C2 (stereo not given in full)	130	1500	12000
CC1(C)[C@@H]2CC[C@@]1(CS(=O)(=O)N1CCC3(CCc4ccccc43)CC1)[C@@H](NC(=O)CCC(=O)O)C2	410	> 3000	> 300
CC1(C)[C@@H]2CC[C@@]1(CS(=O)(=O)N1CCC3(CCc4ccccc43)CC1)[C@@H](NC(=O)C1CC(S(C)(=O)=O)CN1)C2 (stereo not given in full)	100	4000	5500
CC1(C)[C@@H]2CC[C@@]1(CS(=O)(=O)N1CCC3(C=Cc4ccccc43)CC1)[C@@](O)(CNC(=O)Cc1cccnc1)C2	53	890	4500
CC1(C)[C@@H]2CC[C@@]1(CS(=O)(=O)N1CCC3(CCc4ccccc43)CC1)[C@@H](N1C(=O)CNC1=O)C2	18	1100	2100
CC1(C)[C@@H]2CC[C@@]1(CS(=O)(=O)N1CCC3(CCc4ccccc43)CC1)[C@@H](N1C(=O)C3CC(O)CN3C1=O)C2 (stereo not given in full)	20	500	3200
CC1(C)[C@@H]2CC[C@@]1(CS(=O)(=O)N1CCC3(CCc4ccccc43)CC1)[C@@H](NC(=O)C(CCS(C)(=O)=O)NC(=O)Cc1c[nH]cn1)C2 (stereo not given in full)	1.2	440	280
CC1(C)[C@@H]2CC[C@@]1(CS(=O)(=O)N1CCC3(CCc4ccccc43)CC1)[C@](O)(CNC(=O)C(N)CS(C)(=O)=O)C2 (stereo not given in full)	40	1100	3000
CC1(C)[C@@H]2CC[C@@]1(CS(=O)(=O)N1CCC3(C=Cc4ccccc43)CC1)[C@@](O)(CCNC(=O)C1=CCC(=O)N=C1)C2	49	1000	2600
